Reference: ChEMBL document CHEMBL2086328, “¹⁸F-labeled 2-phenylquinoxaline derivatives as potential positron emission tomography probes for in vivo imaging of β-amyloid plaques” (Eur J Med Chem, 2012)
Each block holds one compound with its values, some of them ahead of it. Activity calls are given as the source filed them. No cut-off for these calls is given here.

Legend:
Brain [1] = test: Biodistribution in ICR mouse brain at 370 kBq, iv after 2 mins by gamma counting; format: ADME, organism-based; settings: in vivo
In short: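 Male ICR mice (five weeks, 20–22 g), tail-vein injection of 18F tracer in 0.1 mL saline with 10% EtOH. Killed by decapitation at set times, n = 5 per time point. Organs removed, weighed and gamma-counted; %ID/g wet tissue from comparison with diluted aliquots of injected dose; mean ± SD.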

Brain [2] = test: Ratio of drug level in ICR mouse brain after 2 mins to ICR mouse brain after 60 mins at 370 kBq, iv; format: ADME, organism-based; settings: in vivo
In short: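 Same intravenous study in ICR mice (370 kBq 18F tracer in saline/10% EtOH, n = 5 per time point). Ratio is brain %ID/g at 2 min divided by brain %ID/g at 60 min post-injection.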

[3] = Binding affinity to beta-amyloid
[4] = Displacement of [125I]IMPY from amyloid beta (1 to 42) after 2 hrs by gamma counting
In short: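 Competition binding against [125I]IMPY (radiochemical purity >95%) on Aβ1-42 aggregates with 1% BSA solution; inhibitor 10^-4–10^-9.5 M; 37 °C, 2 h. Free and bound separated by vacuum filtration on GF/B filters, three PBS washes (0.02 M, pH 7.4, room temperature); filters gamma-counted. Three repeats; IC50 fitted, Ki from Cheng–Prusoff.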

[5] = Lipophilicity, log D of the compound; format: physicochemical; settings: octanol/water
In short: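 18F tracer (740 kBq) in 3 g n-octanol plus 3 g PBS (0.05 M, pH 7.4). Vortexed 3 min at room temperature, centrifuged 5 min at 3000 rpm; weighed samples from octanol and buffer layers counted.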

[6] = target: Amyloid-beta precursor protein (Homo sapiens) (UniProt P05067); test: Binding affinity to beta-amyloid in Alzheimer's disease patient brain at 1.85 MBq/[…] after 1 hr by thioflavin-S based autoradiography; settings: 1.85 M, tested as the 18F-labelled form
Sequence of Amyloid-beta precursor protein (Homo sapiens) (P05067 whole entry): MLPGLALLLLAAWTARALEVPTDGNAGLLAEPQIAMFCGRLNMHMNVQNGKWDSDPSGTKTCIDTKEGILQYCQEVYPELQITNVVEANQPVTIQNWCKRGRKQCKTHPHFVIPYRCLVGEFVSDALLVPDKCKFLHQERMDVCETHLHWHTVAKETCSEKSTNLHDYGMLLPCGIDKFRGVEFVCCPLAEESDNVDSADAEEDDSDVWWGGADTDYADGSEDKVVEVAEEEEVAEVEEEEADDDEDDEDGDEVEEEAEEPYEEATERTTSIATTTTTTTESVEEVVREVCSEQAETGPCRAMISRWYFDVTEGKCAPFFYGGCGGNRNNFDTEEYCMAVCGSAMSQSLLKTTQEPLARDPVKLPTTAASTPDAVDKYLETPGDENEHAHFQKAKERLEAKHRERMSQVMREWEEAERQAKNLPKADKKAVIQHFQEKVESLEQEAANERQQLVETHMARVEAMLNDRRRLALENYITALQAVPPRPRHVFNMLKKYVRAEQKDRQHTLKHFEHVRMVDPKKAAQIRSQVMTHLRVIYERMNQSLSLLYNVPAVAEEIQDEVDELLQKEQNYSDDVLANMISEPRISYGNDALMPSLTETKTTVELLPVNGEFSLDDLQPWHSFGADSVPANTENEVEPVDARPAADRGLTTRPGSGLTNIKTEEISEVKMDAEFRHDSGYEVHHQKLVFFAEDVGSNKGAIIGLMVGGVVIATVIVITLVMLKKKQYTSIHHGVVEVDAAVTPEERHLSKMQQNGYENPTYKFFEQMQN
In short: (§1)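 Paraffin human temporal-lobe sections (5 µm; AD case or control) deparaffinized through xylene and graded ethanol, then PBS (0.2 M, pH 7.4) for 30 min. Incubated with 18F tracer (1.85 MBq/200 µL), 1 h, room temperature; washed in 40% EtOH, rinsed in water; phosphor plate exposure 2 h.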

Mus musculus = species: Mus musculus; test: Binding affinity to beta-amyloid in APPswe/PSEN1 transgenic C57BL6 mouse model brain at 1.85 MBq/[…] after 1 hr by thioflavin-S based autoradiography; settings: 1.85 M, tested as the 18F-labelled form
In short: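 Transgenic mouse brain sections deparaffinized, then incubated with 18F tracer (1.85 MBq/200 µL) for 1 h at room temperature. Washed in 40% EtOH, phosphor-imaged after 2 h exposure. Same sections then stained with 0.125% thioflavin-S in 10% EtOH for 3 min and imaged by fluorescence (excitation 405 nm, long-pass 505 nm).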

[7] = target: Amyloid-beta precursor protein (Homo sapiens) (UniProt P05067); test: Binding affinity to beta-amyloid in normal human brain at 1.85 MBq/[…] after 1 hr by thioflavin-S based autoradiography; settings: 1.85 M, tested as the 18F-labelled form; in short: as §1

Drug uptake (Brain [1]): 7.33 % ID/g | Ratio (Brain [2]): 3.9 | Ki [3]: 2.87 nM | Ki [4]: 2.9 nM | logD [5]: 2.41
SMILES: CNc1ccc(/C=C/c2ccc(OCCOCCOCC[18F])nc2)cc1 [FLORBETAPIR F 18]

Activity [6]: Active | Activity (Mus musculus): Active | Ki [4]: 5.3 nM | Activity [7]: inactive
SMILES: CNc1ccc2nc(-c3ccc(OCCOCCOCCF)cc3)cnc2c1

Ki [3]: 0.74 nM
SMILES: CNc1ccc(-c2nc3ccc(O)cc3s2)cc1[18F] [FLUTEMETAMOL F 18]

Ki [3]: 2.22 nM
SMILES: CNc1ccc(/C=C/c2ccc(OCCOCCOCC[18F])cc2)cc1 [FLORBETABEN F18]
